pIC50: −log10 of the molar value. In brackets after ≈: the same amount, converted by molar mass.
Columns and labels:
Format in all cases: functional
[1] = system: Radical scavenging activity; test: Antioxidant activity assessed as DPPH free radical scavenging activity after 30 mins; set-up: concentration or dose not given beside the values
In short: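 Sample mixed with DPPH in ethanol and left 30 min at 37 °C. Optical density read at 515 nm. Ethanol replaced DPPH for the blank and DMSO replaced sample for the control. IC50 (amount scavenging 50% of DPPH) came from regression of average percent DPPH reduction against concentration, over three separate tests.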

Staphylococcus aureus [2] = test: Antimicrobial activity against Staphylococcus aureus ATCC 25923 by agar dilution method
In short: (§1)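 Agar dilution against the listed ATCC bacterial strains. MIC taken as the lowest concentration preventing visible growth.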

Candida albicans = test: Antimicrobial activity against Candida albicans ATCC 10231 by disk diffusion method
In short: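 Bauer-Kirby disk diffusion against Candida albicans ATCC 10231; experiments repeated three times, results expressed as average values (zone of inhibition).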

Nakaseomyces glabratus = test: Antimicrobial activity against Candida glabrata ATCC 28838 by disk diffusion method
In short: (§2)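 Bauer-Kirby disk diffusion against the listed ATCC bacterial and Candida strains. Growth inhibition read as zone of inhibition diameter (mm). Three repeat experiments, reported as averages.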

Candida tropicalis = test: Antimicrobial activity against Candida tropicalis ATCC 13801 by disk diffusion method; in short: as §2
Escherichia coli [3] = test: Antimicrobial activity against Escherichia coli ATCC 25922 by agar dilution method; in short: as §1
Pseudomonas aeruginosa [4] = test: Antimicrobial activity against Pseudomonas aeruginosa ATCC 27853 by agar dilution method; in short: as §1
Pseudomonas aeruginosa [5] = test: Antimicrobial activity against Pseudomonas aeruginosa ATCC 27853 by disk diffusion method; in short: as §2
[6] = system: Staphylococcus epidermidis; test: Antimicrobial activity against Staphylococcus epidermidis ATCC 12228 by agar dilution method; in short: as §1
[7] = system: Staphylococcus epidermidis; test: Antimicrobial activity against Staphylococcus epidermidis ATCC 12228 by disk diffusion method; in short: as §2
Escherichia coli [8] = test: Antimicrobial activity against Escherichia coli ATCC 25922 by disk diffusion method; in short: as §2
Klebsiella pneumoniae [9] = test: Antimicrobial activity against Klebsiella pneumoniae ATCC 13883 by disk diffusion method; in short: as §2
Staphylococcus aureus [10] = test: Antimicrobial activity against Staphylococcus aureus ATCC 25923 by disk diffusion method; in short: as §2
Enterobacter cloacae [11] = test: Antimicrobial activity against Enterobacter cloacae ATCC 13047 by agar dilution method; in short: as §1
Klebsiella pneumoniae [12] = test: Antimicrobial activity against Klebsiella pneumoniae ATCC 13883 by agar dilution method; in short: as §1
Enterobacter cloacae [13] = test: Antimicrobial activity against Enterobacter cloacae ATCC 13047 by disk diffusion method; in short: as §2

SMILES: COc1cc(-c2cc(=O)c3c(O)cc(O)cc3o2)ccc1O
- Activity [1]: < 40%

SMILES: COc1ccc(-c2oc3cc(O)cc(O)c3c(=O)c2OC)cc1
- Activity [1]: < 40%

SMILES: O=c1cc(-c2ccc(O)cc2)oc2cc(O)cc(O)c12
- Activity [1]: < 40%

SMILES: C[C@@H]1O[C@@H](O[C@@H]2[C@@H](O)[C@H](OCCc3ccc(O)c(O)c3)O[C@H](CO)[C@H]2OC(=O)/C=C/c2ccc(O)c(O)c2)[C@H](O)[C@H](O)[C@H]1O [ACETOSIDE]
- Activity [1]: > 70%
- pIC50 [1]: 4.31
- MIC (Staphylococcus aureus [2]): 400 µg/mL (≈ 640 µM)

SMILES: C[C@@H]1[C@H](O)[C@@H](C)/C=C/C=C/C=C/C=C/C=C/C=C/C=C/[C@H](O[C@@H]2O[C@H](C)[C@@H](O)[C@H](N)[C@@H]2O)C[C@@H]2O[C@](O)(C[C@@H](O)C[C@@H](O)[C@H](O)CC[C@@H](O)C[C@@H](O)CC(=O)O[C@H]1C)C[C@H](O)[C@H]2C(=O)O [AMPHOTERICIN B]
- inhibition zone (IZ) (Candida albicans): 20 mm
- inhibition zone (IZ) (Nakaseomyces glabratus): 24 mm
- inhibition zone (IZ) (Candida tropicalis): 22 mm

SMILES: O=C(O)/C=C/c1ccc(O)c(O)c1 [CAFFEIC ACID]
- pIC50 [1]: 4.18

SMILES: O=C(O)c1cc(O)c(O)c(O)c1 [GALLIC ACID]
- pIC50 [1]: 4.75

SMILES: CCN[C@@H]1C[C@H](N)[C@@H](O[C@H]2OC(CN)=CC[C@H]2N)[C@H](O)[C@H]1O[C@H]1OC[C@](C)(O)[C@H](NC)[C@H]1O [NETILMICIN]
- MIC (Escherichia coli [3]): 10 µg/mL (≈ 21 µM)
- MIC (Pseudomonas aeruginosa [4]): 8.8 µg/mL (≈ 18.5 µM)
- inhibition zone (IZ) (Pseudomonas aeruginosa [5]): 20 mm
- MIC [6]: 4 µg/mL (≈ 8.41 µM)
- inhibition zone (IZ) [7]: 24 mm
- inhibition zone (IZ) (Escherichia coli [8]): 23 mm
- inhibition zone (IZ) (Klebsiella pneumoniae [9]): 25 mm
- inhibition zone (IZ) (Staphylococcus aureus [10]): 22 mm
- MIC (Staphylococcus aureus [2]): 4 µg/mL (≈ 8.41 µM)
- MIC (Enterobacter cloacae [11]): 8 µg/mL (≈ 16.8 µM)
- MIC (Klebsiella pneumoniae [12]): 8 µg/mL (≈ 16.8 µM)
- inhibition zone (IZ) (Enterobacter cloacae [13]): 22 mm

SMILES: C[C@@H]1O[C@@H](O[C@@H]2[C@@H](O)[C@H](OCCc3ccc(O)c(O)c3)O[C@H](CO)[C@H]2OC(=O)/C=C/c2ccc(O)c(O)c2)[C@H](O)[C@H](O)[C@H]1O[C@@H]1OC[C@](O)(CO)[C@H]1O [SAMIOSIDE]
- MIC (Escherichia coli [3]): 520 µg/mL (≈ 687 µM)
- MIC (Pseudomonas aeruginosa [4]): 850 µg/mL (≈ 1120 µM)
- inhibition zone (IZ) (Pseudomonas aeruginosa [5]): 10 mm
- inhibition zone (IZ) (Candida albicans): 8 mm
- MIC [6]: 480 µg/mL (≈ 634 µM)
- Activity [1]: > 70%
- pIC50 [1]: 4.62
- inhibition zone (IZ) [7]: 16 mm
- inhibition zone (IZ) (Nakaseomyces glabratus): 11 mm
- inhibition zone (IZ) (Escherichia coli [8]): 15 mm
- inhibition zone (IZ) (Klebsiella pneumoniae [9]): 11 mm
- inhibition zone (IZ) (Candida tropicalis): 10 mm
- inhibition zone (IZ) (Staphylococcus aureus [10]): 12 mm
- MIC (Staphylococcus aureus [2]): 460 µg/mL (≈ 608 µM)
- MIC (Enterobacter cloacae [11]): 890 µg/mL (≈ 1180 µM)
- MIC (Klebsiella pneumoniae [12]): 790 µg/mL (≈ 1040 µM)
- inhibition zone (IZ) (Enterobacter cloacae [13]): 10 mm

Reference: ChEMBL document CHEMBL1155754, “Samioside, a new phenylethanoid glycoside with free-radical scavenging and antimicrobial activities from Phlomis samia” (J Nat Prod, 2001)
